Data reported in ChEMBL document CHEMBL2062406, “Fluorocyclopentenyl-cytosine with broad spectrum and potent antitumor activity” (J Med Chem, 2012).
pIC50: −log10 of the molar value. Each block holds one molecule with its values, some of them ahead of it. Calls of active or inactive are those of the source. The calls are words filed in the database; no cut-off is given here.

Experiments:
SK-MEL-28 [1] = test: Antitumor activity against human SK-MEL-28 cells by SRB method; type: functional, cell-based
PANC-1 [2] = test: Antitumor activity against human PANC1 cells by SRB method; type: functional, cell-based
K562 [3] = test: Antitumor activity against human K562 cells by SRB method; type: functional, cell-based
UMRC2 [4] = test: (§1) Antitumor activity against human UMRC2 cells by SRB method; type: functional, cell-based
HCT-116 [5] = test: Antitumor activity against human HCT116 cells by SRB method; type: functional, cell-based
A549 [6] = test: Antitumor activity against human A549 cells by SRB method; type: functional, cell-based
LNCaP [7] = test: Antitumor activity against human LNCAP cells by SRB method; type: functional, cell-based
HeLa [8] = test: Antitumor activity against human HeLa cells by SRB method; type: functional, cell-based
U-251 [9] = test: Antitumor activity against human U251 cells by SRB method; type: functional, cell-based
MDA-MB-231 [10] = test: Antitumor activity against human MDA-MB-231 cells by SRB method; type: functional, cell-based
HepG2 [11] = test: Antitumor activity against human HepG2 cells by SRB method; type: functional, cell-based
OVCAR-3 [12] = test: Antitumor activity against human OVCAR3 cells by SRB method; type: functional, cell-based
NCI-H226 [13] = test: Antitumor activity against human NCI-H226 cells by SRB method; type: functional, cell-based
PC-3 [14] = test: Antitumor activity against human PC3 cells by SRB method; type: functional, cell-based
MCF7 [15] = test: Antitumor activity against human MCF7 cells by SRB method; type: functional, cell-based
MKN-45 [16] = test: Antitumor activity against human MKN45 cells by SRB method; type: functional, cell-based
HT-29 [17] = test: Antitumor activity against human HT-29 cells by SRB method; type: functional, cell-based
A549 [18] = test: Antitumor activity against human A549 cells xenografted in nu/nu mouse assessed as inhibition of tumor volume at 10 mg/kg, ip administered three times a week for 3 weeks; type: functional; details: 504 h, route intraperitoneal
Outline: (§2)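 Male nu/nu mice received 3 × 10⁶ A549 cells subcutaneously in the right flank. Dosing began at about 100 mm³ tumor volume: 3 or 10 mg/kg intraperitoneally, three times a week for three weeks. Tumor volume was measured by caliper every 2−3 days. Percent inhibition of tumor volume was calculated against a vehicle-treated control group.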

MDA-MB-231 [19] = test: Antitumor activity against human MDA-MB-231 cells at 1 uM by SRB method; type: functional, cell-based
Mus musculus = test: Toxicity in nu/nu mouse xenografted with human A549 cells assessed as change in body weight 3 to 10 mg/kg, ip administered three times a week for 3 weeks; type: organism-based; design: dose 3-10 mg/kg, route intraperitoneal; details: in vivo, 504 h
Outline: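 Mouse body weight was monitored throughout in male nu/nu mice bearing subcutaneous A549 flank xenografts (3 × 10⁶ cells). These mice received 3 or 10 mg/kg intraperitoneally three times a week for three weeks, starting when tumors reached about 100 mm³, and were compared with vehicle controls.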

[20] = as §1; type: functional, cell-based
MKN-45 [21] = test: Antitumor activity against human MKN45 cells at 1 uM by SRB method; type: functional, cell-based
A549 [22] = test: Antitumor activity against human A549 cells xenografted in nu/nu mouse assessed as inhibition of tumor volume at 3 mg/kg, ip administered three times a week for 3 weeks; type: functional; details: 504 h, route intraperitoneal; outline: as §2
A549 [23] = test: Antitumor activity against human A549 cells xenografted in ip dosed nu/nu mouse assessed as inhibition of tumor volume administered three times a week for 3 weeks; type: functional, organism-based; outline: as §2
A549 [24] = test: Antitumor activity against human A549 cells at 1 uM by SRB method; type: functional, cell-based
HepG2 [25] = test: Antitumor activity against human HepG2 cells at 1 uM by SRB method; type: functional, cell-based
PC-3 [26] = test: Antitumor activity against human PC3 cells at 1 uM by SRB method; type: functional, cell-based
SK-MEL-28 [27] = test: Antitumor activity against human SK-MEL-28 cells at 1 uM by SRB method; type: functional, cell-based
OVCAR-3 [28] = test: Antitumor activity against human OVCAR3 cells at 1 uM by SRB method; type: functional, cell-based
HT-29 [29] = test: Antitumor activity against human HT-29 cells at 1 uM by SRB method; type: functional, cell-based
HeLa [30] = test: Antitumor activity against human HeLa cells at 1 uM by SRB method; type: functional, cell-based
PANC-1 [31] = test: Antitumor activity against human PANC1 cells at 1 uM by SRB method; type: functional, cell-based
UMRC2 [32] = test: Antitumor activity against human UMRC2 cells at 1 uM by SRB method; type: functional, cell-based
MCF7 [33] = test: Antitumor activity against human MCF7 cells at 1 uM by SRB method; type: functional, cell-based
A549 [34] = test: Antitumor activity against human A549 cells xenografted in ip dosed nu/nu mouse assessed as inhibition of tumor weight administered three times a week for 3 weeks; type: functional, organism-based
Outline: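 Male nu/nu mice carried subcutaneous right-flank A549 xenografts (3 × 10⁶ cells). Treatment started at about 100 mm³ with 3 or 10 mg/kg intraperitoneally, three times weekly for three weeks. Tumors were excised and weighed on day 38. Comparison was with the vehicle control group, with significance at p < 0.05 or p < 0.01.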

MDA-MB-231 [35] = test: Inhibition of DNMT-1 protein human expression in MDA-MB-231 cells after 24 hrs by Western blot analysis; type: functional, cell-based
Outline: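 MDA-MB-231 cells were exposed to 0, 1, 1.5, 2 or 5 μM for 24 h. DNMT-1 protein was detected by Western blot, with actin as the loading control. Blots are representative of two independent cell cultures.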

U-251 [36] = test: Antitumor activity against human U251 cells at 1 uM by SRB method; type: functional, cell-based
NCI-H226 [37] = test: Antitumor activity against human NCI-H226 cells at 1 uM by SRB method; type: functional, cell-based
HCT-116 [38] = test: Antitumor activity against human HCT116 cells at 1 uM by SRB method; type: functional, cell-based
A549 [39] = test: Antitumor activity against human A549 cells xenografted in ip dosed nu/nu mouse assessed as tumor growth inhibition administered three times a week for 3 weeks; type: functional, organism-based; outline: as §2
K562 [40] = test: Antitumor activity against human K562 cells at 1 uM by SRB method; type: functional, cell-based
LNCaP [41] = test: Antitumor activity against human LNCAP cells at 1 uM by SRB method; type: functional, cell-based

SMILES: Nc1ccn([C@H]2C[C@H](O)C(CO)=C2F)c(=O)n1
Activity (SK-MEL-28 [1]): inactive
Activity (PANC-1 [2]): inactive
Activity (K562 [3]): inactive
Activity (UMRC2 [4]): inactive
Activity (HCT-116 [5]): inactive
Activity (A549 [6]): inactive
Activity (LNCaP [7]): inactive
Activity (HeLa [8]): inactive
Activity (U-251 [9]): inactive
Activity (MDA-MB-231 [10]): inactive
Activity (HepG2 [11]): inactive
Activity (OVCAR-3 [12]): inactive
Activity (NCI-H226 [13]): inactive
Activity (PC-3 [14]): inactive
Activity (MCF7 [15]): inactive
Activity (MKN-45 [16]): inactive
Activity (HT-29 [17]): inactive

SMILES: Nc1ccn([C@@H]2O[C@H](CO)[C@@H](O)C2(F)F)c(=O)n1 [GEMCITABINE]
inhibition in vivo at 10 mg/kg (A549 [18]): 76.7%

pIC50 (SK-MEL-28 [1]): 5.86
pIC50 (K562 [3]): 6.09
pIC50 (HCT-116 [5]): 6.72
pIC50 (A549 [6]): 6.30
pIC50 (LNCaP [7]): 5.57
pIC50 (HeLa [8]): 5.87
pIC50 (U-251 [9]): 6.08
pIC50 (MDA-MB-231 [10]): 6.74
pIC50 (HepG2 [11]): 6.10
pIC50 (OVCAR-3 [12]): 6.10
pIC50 (NCI-H226 [13]): 6.60
pIC50 (PC-3 [14]): 6.20
pIC50 (MCF7 [15]): 6.47
pIC50 (MKN-45 [16]): 6.47
pIC50 (HT-29 [17]): 6.55
SMILES: Nc1ccn([C@@H]2C(F)=C(CO)[C@@H](O)[C@H]2O)c(=O)n1 [RODUCITABINE]
Activity (MDA-MB-231 [19]): Active
inhibition in vivo at 10 mg/kg (A549 [18]): 58.1%
Activity (Mus musculus): Non-toxic
pIC50 [20]: 6.08
Activity (MKN-45 [21]): Active
inhibition in vivo at 3 mg/kg (A549 [22]): 31.8%
inhibition (A549 [23]): Dose-dependent effect
Activity (A549 [24]): Active
Activity (HepG2 [25]): Active
Activity (PC-3 [26]): Active
Activity (SK-MEL-28 [27]): Active
Activity (OVCAR-3 [28]): Active
Activity (HT-29 [29]): Active
Activity (HeLa [30]): Active
Activity (PANC-1 [31]): Active
Activity (UMRC2 [32]): Active
Activity (MCF7 [33]): Active
inhibition (A549 [34]): Dose-dependent effect
inhibition (MDA-MB-231 [35]): Dose-dependent effect
Activity (U-251 [36]): Active
Activity (NCI-H226 [37]): Active
Activity (HCT-116 [38]): Active
inhibition (A549 [39]): Dose-dependent effect
Activity (K562 [40]): Active
Activity (LNCaP [41]): Active
